Assay results pooled from the literature.
Protocols differ between the studies behind these lines.
murD: UDP-N-acetylmuramoylalanine--D-glutamate ligase (murD, Escherichia coli K-12, UniProt P14900)
BAZ1B: Tyrosine-protein kinase BAZ1B (BAZ1B, Homo sapiens, UniProt Q9UIG0)
BRD4 BD1: Bromodomain-containing protein 4, BD1 (BRD4, Homo sapiens, UniProt O60885)
HDAC8: Histone deacetylase 8 (HDAC8, Homo sapiens, UniProt Q9BY41)

`O=C(Cc1ccc2c(c1)OCO2)Oc1ccccc1C=NNS(=O)(=O)c1ccc2ccccc2c1` gave a remaining activity of 49% (murD; enzyme activity, inhibitor, absorbance; 100 µM).
`C[S+]([O-])c1ccc(-c2nc(-c3ccncc3)c(-c3ccc(F)cc3)[nH]2)cc1` (centres unmarked) gave a ΔTm of 0.29 °C (BAZ1B; thermal stability, DSF; 10 µM).
`CC(C)[C@@H]1NC(=O)[C@@H]2CCCN2C(=O)[C@H](Cc2ccccc2)NC(=O)CSC[C@@H](C(=O)N[C@@H](Cc2ccc(O)cc2)C(N)=O)NC(=O)[C@H](Cc2c[nH]c3ccccc23)NC(=O)[C@H](CCCCN)NC(=O)[C@H](Cc2ccccc2)N(C)C(=O)[C@H](Cc2ccccc2)NC1=O` gave a ΔTm of -0.27 °C (BRD4 BD1; thermal stability, DSF; 200 µM).
The ΔTm of `Cc1cnc(Nc2ccc(OCCN3CCCC3)cc2)nc1Nc1cccc(S(=O)(=O)NC(C)(C)C)c1` is reported as 3.11 °C (Bromodomain-containing protein 4, BD2 (BRD4, Homo sapiens, UniProt O60885); thermal stability, DSF; 10 µM).
`O=c1c(O)c(-c2ccc(O)c(O)c2)oc2cc(O)cc(O)c12` gave an inhibition of 68% (HDAC8; enzyme activity, inhibitor; 10 µM).
With `NS(=O)(=O)c1ccc(Nc2nc(-c3ccc(F)cc3)c3ccccc3n2)cc1` the remaining binding was 80% (Histone acetyltransferase KAT2B (KAT2B, Homo sapiens, UniProt Q92831); binding, competition with immobilised ligand; 1 µM).
With `O=c1c(O)c(-c2ccc(O)cc2)oc2cc(O)cc(O)c12` the inhibition was 66.3% (HDAC8; enzyme activity, inhibitor; 10 µM).
`Cc1cc2c(cc1N1C(=O)c3cccc4c(Cl)ccc(c34)C1=O)n(C)c(=O)n2C` gave a ΔTm of -1 °C (BAZ1B; thermal stability, DSF; 10 µM).
The remaining activity of `O=[N+]([O-])c1ccccc1S(=O)(=O)Oc1ccccc1C=NNS(=O)(=O)c1ccc2ccccc2c1` is reported as 71% (murD; enzyme activity, inhibitor, absorbance; 50 µM).
For `Cc1ccc(C(=O)Nc2ccc(CN3CCN(C)CC3)c(C(F)(F)F)c2)cc1C#Cc1cnc2cccnn12`, the remaining activity was 79% (Cyclin-dependent kinase 11B (CDK11B, Homo sapiens, UniProt P21127); enzyme activity; 23.5 nM).
`O=[N+]([O-])c1cccc(COc2ccccc2C=NNS(=O)(=O)c2ccc3ccccc3c2)c1` gave a remaining activity of 70% (murD; enzyme activity, inhibitor, absorbance; 50 µM).
`CCCOc1ccc(OC)c(F)c1C(=O)c1ccc(C(=O)N[C@@H]2CNC[C@H]2NC(=O)c2ccc3[nH]ncc3c2)cc1` gave a remaining activity of 22% (cGMP-dependent protein kinase 1 (PRKG1, Homo sapiens, UniProt Q13976); enzyme activity, inhibitor; 50 nM).
The remaining activity of `N#Cc1ccc(COc2ccccc2C=NNS(=O)(=O)c2ccccc2[N+](=O)[O-])cc1` is reported as 86% (murD; enzyme activity, inhibitor, absorbance; 100 µM).
`Oc1ccc(-c2nc(-c3ccncc3)c(-c3ccc(F)cc3)[nH]2)cc1` gave a ΔTm of 0.55 °C (BRD4 BD1; thermal stability, DSF; 10 µM).
With `O=[N+]([O-])c1cccc(S(=O)(=O)Oc2ccccc2C=NNS(=O)(=O)c2ccc3ccccc3c2)c1` the remaining activity was 70% (murD; enzyme activity, inhibitor, absorbance; 50 µM).
With `Nc1ncnc2occ(-c3ccc(NC(=O)Nc4cc(C(F)(F)F)ccc4F)cc3)c12` the remaining signal was 1.6% (Mitogen-activated protein kinase kinase kinase 4 (MAP3K4, Homo sapiens, UniProt Q9Y6R4); cell-free assay, inhibitor; 20 µM).
The ΔTm of `Cn1nnc2ccc(NC(=O)c3cccc(C(=O)O)c3)cc21` is reported as 2.8 °C (BRD4 BD1; thermal stability, DSF; 100 µM).
